≈ marks a conversion by molar mass, not a printed value.
Tests used:
Type in all cases: functional
Bacillus subtilis [1] = experiment: Growth inhibition of Bacillus subtilis NCIM 2079 at 10 ug/ml measured after 12 hrs relative to control; settings: NCIM 2079, 12 h, read-out: GI
In short: (§1)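 Bacteria grown in LB at 37 °C and 180 rpm to OD 1. Compounds added to wells, then 0.1% inoculum of 1 OD culture (620 nm). Growth read as OD at 620 nm after 8 h for gram-negative and after 12 h for gram-positive strains.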

Pseudomonas fluorescens [2] = experiment: Growth inhibition of Pseudomonas fluorescens NCIM 2036 at 30 ug/ml measured after 8 hrs relative to control; settings: NCIM 2036, 8 h, read-out: GI; in short: as §1
Pseudomonas fluorescens [3] = experiment: Antibacterial activity against Pseudomonas fluorescens NCIM 2036 measured after 8 hrs; settings: NCIM 2036, 8 h; in short: as §1
[4] = tested on: Mycobacterium tuberculosis; experiment: Growth inhibition of Mycobacterium bovis BCG ATCC 35743 at dormant stage at 30 ug/ml measured after 12 days by nitrate reductase dye based two fold dilution method relative to control; settings: BCG str. ATCC 35743, 288 h, read-out: GI
In short: (§2)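 M. bovis BCG was grown in Dubos medium and assayed in Mycobacterium pheli minimal medium (pH 6.6), with compounds from DMSO stocks. Incubation lasted 8 days for active and 12 days for dormant cultures. Viability was read by nitrate reductase at 540 nm against cell-free blanks, with vehicle set as 100% growth. Primary screen was at 30, 10 and 3 µg/ml, in triplicate, mean ± SD. MIC was taken from dose-response curves.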

Bacillus subtilis [5] = experiment: Growth inhibition of Bacillus subtilis NCIM 2079 at 3 ug/ml measured after 12 hrs relative to control; settings: NCIM 2079, 12 h, read-out: GI; in short: as §1
Escherichia coli [6] = experiment: Growth inhibition of Escherichia coli NCIM 2688 at 10 ug/ml measured after 8 hrs relative to control; settings: NCIM 2688, 8 h, read-out: GI; in short: as §1
Bacillus subtilis [7] = experiment: Growth inhibition of Bacillus subtilis NCIM 2079 at 30 ug/ml measured after 12 hrs relative to control; settings: NCIM 2079, 12 h, read-out: GI; in short: as §1
[8] = tested on: Mycobacterium tuberculosis; experiment: Growth inhibition of Mycobacterium bovis BCG ATCC 35743 at dormant stage at 3 ug/ml measured after 12 days by nitrate reductase dye based two fold dilution method relative to control; settings: BCG str. ATCC 35743, 288 h, read-out: GI; in short: as §2
[9] = tested on: Mycobacterium tuberculosis; experiment: Growth inhibition of Mycobacterium tuberculosis H37Ra ATCC 25177 at dormant stage measured after 12 days by XTT dye based two fold dilution method; settings: H37Ra ATCC 25177, 288 h
In short: (§3)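 MTB H37Ra was grown in Dubos medium, then exposed in Mycobacterium pheli minimal medium (pH 6.6) to compounds dissolved in DMSO. The assay ended on day 8 (active) or day 12 (dormant). Viable cells were measured by XTT reduction menadione assay at 470 nm, blank-corrected, relative to vehicle control. Triplicates were expressed as mean ± SD. MIC came from dose-response curves.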

Candida albicans = experiment: Antifungal activity against Candida albicans NCIM 3471 by standard agar method
In short: (§4)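 MICs determined by standard agar method; DMSO as solvent control.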

Staphylococcus aureus [10] = experiment: Growth inhibition of Staphylococcus aureus NCIM 2010 at 30 ug/ml measured after 12 hrs relative to control; settings: NCIM 2010, 12 h, read-out: GI; in short: as §1
Escherichia coli [11] = experiment: Growth inhibition of Escherichia coli NCIM 2688 at 30 ug/ml measured after 8 hrs relative to control; settings: NCIM 2688, 8 h, read-out: GI; in short: as §1
[12] = Antifungal activity against Cryptococcus neoformans NCIM 576 by standard agar method; in short: as §4
Aspergillus flavus = experiment: Antifungal activity against Aspergillus flavus NCIM 539 by standard agar method; in short: as §4
[13] = tested on: Mycobacterium tuberculosis; experiment: Growth inhibition of Mycobacterium bovis BCG ATCC 35743 at dormant stage measured after 12 days by nitrate reductase dye based two fold dilution method; settings: BCG str. ATCC 35743, 288 h; in short: as §2
[14] = tested on: Mycobacterium tuberculosis; experiment: Growth inhibition of Mycobacterium bovis BCG ATCC 35743 at active stage measured after 8 days by nitrate reductase dye based two fold dilution method; settings: BCG str. ATCC 35743, 192 h; in short: as §2
Staphylococcus aureus [15] = experiment: Antibacterial activity against of Staphylococcus aureus NCIM 2010 measured after 12 hrs; settings: NCIM 2010, 12 h; in short: as §1
Staphylococcus aureus [16] = experiment: Growth inhibition of Staphylococcus aureus NCIM 2010 at 3 ug/ml measured after 12 hrs relative to control; settings: NCIM 2010, 12 h, read-out: GI; in short: as §1
[17] = tested on: Mycobacterium tuberculosis; experiment: Growth inhibition of Mycobacterium bovis BCG ATCC 35743 at dormant stage at 10 ug/ml measured after 12 days by nitrate reductase dye based two fold dilution method relative to control; settings: BCG str. ATCC 35743, 288 h, read-out: GI; in short: as §2
Escherichia coli [18] = experiment: Antibacterial activity against Escherichia coli NCIM 2688 measured after 8 hrs; settings: NCIM 2688, 8 h; in short: as §1
Staphylococcus aureus [19] = experiment: Growth inhibition of Staphylococcus aureus NCIM 2010 at 10 ug/ml measured after 12 hrs relative to control; settings: NCIM 2010, 12 h, read-out: GI; in short: as §1
Pseudomonas fluorescens [20] = experiment: Growth inhibition of Pseudomonas fluorescens NCIM 2036 at 3 ug/ml measured after 8 hrs relative to control; settings: NCIM 2036, 8 h, read-out: GI; in short: as §1
Escherichia coli [21] = experiment: Growth inhibition of Escherichia coli NCIM 2688 at 3 ug/ml measured after 8 hrs relative to control; settings: NCIM 2688, 8 h, read-out: GI; in short: as §1
[22] = tested on: Mycobacterium tuberculosis; experiment: Growth inhibition of Mycobacterium tuberculosis H37Ra ATCC 25177 at active stage measured after 8 days by XTT dye based two fold dilution method; settings: H37Ra ATCC 25177, 192 h; in short: as §3
[23] = Antifungal activity against Fusarium oxysporum NCIM 1332 by standard agar method; in short: as §4
Pseudomonas fluorescens [24] = experiment: Growth inhibition of Pseudomonas fluorescens NCIM 2036 at 10 ug/ml measured after 8 hrs relative to control; settings: NCIM 2036, 8 h, read-out: GI; in short: as §1
Bacillus subtilis [25] = experiment: Antibacterial activity against Bacillus subtilis NCIM 2079 measured after 12 hrs; settings: NCIM 2079, 12 h; in short: as §1
Aspergillus niger = experiment: Antifungal activity against Aspergillus niger NCIM 1196 by standard agar method; in short: as §4

CCOc1ccc2nc(Cl)c(/C=C3\SC(=S)N(CCC(=O)O)C3=O)cc2c1 gave an inhibition of growth at 10 µg/mL (Bacillus subtilis [1]) of -8.28%, an inhibition of growth at 30 µg/mL (Pseudomonas fluorescens [2]) of 7.19% and an MIC (Pseudomonas fluorescens [3]) of over 30 µg/mL. It also gave an inhibition of growth at 30 µg/mL [4] of 32.5%, an inhibition of growth at 3 µg/mL (Bacillus subtilis [5]) of -2.45% and an inhibition of growth at 10 µg/mL (Escherichia coli [6]) of 7.42%. For the same molecule, the inhibition of growth at 30 µg/mL (Bacillus subtilis [7]) was -4.16%, the inhibition of growth at 3 µg/mL [8] was 21.5% and the IC50 [9] was over 30 µg/mL. The IC90 [9] was over 30 µg/mL, the MIC (Candida albicans) was 200 µg/mL (≈ 473 µM) and the inhibition of growth at 30 µg/mL (Staphylococcus aureus [10]) was -27.7%. The inhibition of growth at 30 µg/mL (Escherichia coli [11]) was 14.8%, the MIC [12] was 175 µg/mL (≈ 414 µM) and the MIC (Aspergillus flavus) was 100 µg/mL (≈ 236 µM). For the same molecule, the IC50 [13] was over 30 µg/mL, the IC90 [13] was over 30 µg/mL and the IC50 [14] was over 30 µg/mL. The IC90 [14] was over 30 µg/mL, the MIC (Staphylococcus aureus [15]) was over 30 µg/mL and the inhibition of growth at 3 µg/mL (Staphylococcus aureus [16]) was -5.78%. It also gave an inhibition of growth at 10 µg/mL [17] of 33%, an MIC (Escherichia coli [18]) of over 30 µg/mL and an inhibition of growth at 10 µg/mL (Staphylococcus aureus [19]) of -39.4%. The inhibition of growth at 3 µg/mL (Pseudomonas fluorescens [20]) was -85%, the inhibition of growth at 3 µg/mL (Escherichia coli [21]) was 5.32% and the IC50 [22] was over 30 µg/mL. The IC90 [22] was over 30 µg/mL, the MIC [23] was 125 µg/mL (≈ 296 µM) and the inhibition of growth at 10 µg/mL (Pseudomonas fluorescens [24]) was -40.5%. The MIC (Bacillus subtilis [25]) was over 30 µg/mL and the MIC (Aspergillus niger) was 175 µg/mL (≈ 414 µM).
COc1ccc2cc(/C=C3\SC(=S)N(CC(=O)O)C3=O)c(Cl)nc2c1 gave an inhibition of growth at 10 µg/mL (Bacillus subtilis [1]) of -0.0845%, an inhibition of growth at 30 µg/mL (Pseudomonas fluorescens [2]) of 10.3% and an MIC (Pseudomonas fluorescens [3]) of over 30 µg/mL. For the same molecule, the inhibition of growth at 30 µg/mL [4] was 0.66%, the inhibition of growth at 3 µg/mL (Bacillus subtilis [5]) was 2.79% and the inhibition of growth at 10 µg/mL (Escherichia coli [6]) was 7.54%. It also gave an inhibition of growth at 30 µg/mL (Bacillus subtilis [7]) of 6.8%, an inhibition of growth at 3 µg/mL [8] of -1.36% and an IC50 [9] of over 30 µg/mL. The IC90 [9] was over 30 µg/mL, the MIC (Candida albicans) was 50 µg/mL (≈ 127 µM) and the inhibition of growth at 30 µg/mL (Staphylococcus aureus [10]) was -17.7%. It also gave an inhibition of growth at 30 µg/mL (Escherichia coli [11]) of -17.9%, an MIC [12] of 100 µg/mL (≈ 253 µM) and an MIC (Aspergillus flavus) of 125 µg/mL (≈ 317 µM). The IC50 [13] was over 30 µg/mL, the IC90 [13] was over 30 µg/mL and the IC50 [14] was over 30 µg/mL. It also gave an IC90 [14] of over 30 µg/mL, an MIC (Staphylococcus aureus [15]) of over 30 µg/mL and an inhibition of growth at 3 µg/mL (Staphylococcus aureus [16]) of -13.7%. For the same molecule, the inhibition of growth at 10 µg/mL [17] was 33%, the MIC (Escherichia coli [18]) was over 30 µg/mL and the inhibition of growth at 10 µg/mL (Staphylococcus aureus [19]) was -11.3%. It also gave an inhibition of growth at 3 µg/mL (Pseudomonas fluorescens [20]) of 4.92%, an inhibition of growth at 3 µg/mL (Escherichia coli [21]) of 2.49% and an IC50 [22] of over 30 µg/mL. For the same molecule, the IC90 [22] was over 30 µg/mL, the MIC [23] was 75 µg/mL (≈ 190 µM) and the inhibition of growth at 10 µg/mL (Pseudomonas fluorescens [24]) was -54.3%. The MIC (Bacillus subtilis [25]) was over 30 µg/mL and the MIC (Aspergillus niger) was 150 µg/mL (≈ 380 µM).

Reference: ChEMBL document CHEMBL3877264, “Quinolidene-rhodanine conjugates: Facile synthesis and biological evaluation” (Eur J Med Chem, 2017)
